# In ChEMBL document CHEMBL5705892, “MK-2206, an allosteric Akt inhibitor, enhances antitumor efficacy by standard chemotherapeutic agents or molecular targeted drugs in vitro and in vivo” (Mol Cancer Ther, 2010):
# The source made the active and inactive calls. The calls are words filed in the database; no cut-off is given here.
# What was measured:
# [1] = tested on: A2780; test: Synergistic antiproliferative activity against human A2780 cells assessed as combination index at ED50 measured after 72 hrs in presence of carboplatin by celltiter-glo assay; type: functional
# Method in brief: (§1)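 Cells were seeded at 2–3 × 10³ per well in RPMI 1640 with 10% FBS. At 24 h, MK-2206 and the partner drug were added simultaneously at constant concentration ratios spanning each agent's IC₅₀, for 72 h. Growth was read as cellular ATP by CellTiter-Glo. CI was taken from median-effect plots of each agent alone and in combination (Chou–Talalay), at ED₅₀, ED₇₅ and ED₉₀.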
# [2] = target: RAC-alpha serine/threonine-protein kinase (Homo sapiens) (UniProt P31749); test: Inhibition of AKT in human HCC70 cells assessed as reduction in S6 phosphorylation at S240/S244 residues at 1 umol/L by Western blot analysis; type: cell-based; conditions: dose 1.0 µmol/L, time 3-24 hrs
# Chain of RAC-alpha serine/threonine-protein kinase (Homo sapiens) (P31749 whole entry): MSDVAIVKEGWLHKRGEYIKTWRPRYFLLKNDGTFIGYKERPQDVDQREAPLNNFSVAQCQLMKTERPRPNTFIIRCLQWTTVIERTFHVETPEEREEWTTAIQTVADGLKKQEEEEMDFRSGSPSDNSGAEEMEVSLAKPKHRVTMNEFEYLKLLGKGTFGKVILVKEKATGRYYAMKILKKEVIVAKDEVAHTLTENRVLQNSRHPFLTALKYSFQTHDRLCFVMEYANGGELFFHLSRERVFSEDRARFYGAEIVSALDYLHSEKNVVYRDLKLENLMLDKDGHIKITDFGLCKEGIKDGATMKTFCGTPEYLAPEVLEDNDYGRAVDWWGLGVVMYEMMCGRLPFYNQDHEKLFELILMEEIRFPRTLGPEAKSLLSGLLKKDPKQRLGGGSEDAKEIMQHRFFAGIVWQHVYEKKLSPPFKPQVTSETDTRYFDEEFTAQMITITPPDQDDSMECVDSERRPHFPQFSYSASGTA
# Method in brief: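 HCC70 cells at ~70% confluence were exposed to 10 µmol/L lapatinib, 1 µmol/L MK-2206, or both, for 0, 3, 6, 12 or 24 h. Lysates were prepared in Triton X-100/Tris buffer (pH 7.5) with protease and phosphatase inhibitors. Immunoblots after SDS-PAGE and nitrocellulose transfer were probed for pAkt and pS6.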
# [3] = tested on: SK-OV-3; test: Synergistic antiproliferative activity against human SK-OV-3 cells assessed as combination index at ED90 measured after 96 hrs in presence of lapatinib by celltiter-glo assay; type: functional
# [4] = tested on: NCI-H441; test: Synergistic antiproliferative activity against human NCI-H441 cells assessed as combination index at ED25 to ED90 measured after 72 hrs in presence of gemcitabine by celltiter-glo assay; type: functional
# [5] = tested on: NCI-H1299; test: Synergistic antiproliferative activity against human NCI-H1299 cells assessed as combination index at ED90 measured after 72 hrs in presence of erlotinib by celltiter-glo assay; type: functional
# [6] = In vivo inhibition of AKT phosphorylation at S473 residue in human NCI-H292 cells xenografted mouse at 120 mg/kg, po administered as single dose measured after 12 hrs by Western blot analysis relative to control; type: functional
# [7] = tested on: NCI-H460; test: Antitumor activity against human NCI-H460 cells xenografted in CD1 nude mouse assessed as reduction in tumor volume at 120 mg/kg, po administered 3 times per week for 2 weeks in presence of gemcitabine by caliper method; type: functional, organism-based
# Method in brief: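 NCI-H460 cells were injected s.c. in Matrigel/PBS into CD1-nude mice (female in the carboplatin study). Mice were randomized at 0.2 cm³, n = 5. Carboplatin was given at 50 mg/kg or gemcitabine at 100 mg/kg, i.v. in saline, on days 0 and 7. MK-2206 (30% Captisol) was given at 120 mg/kg po on days 0, 2, 4, 7, 9, 11. Tumors measured by caliper twice weekly.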
# [8] = tested on: BT-20; test: Synergistic antiproliferative activity against human BT-20 cells assessed as combination index at ED90 measured after 72 hrs in presence of docetaxel by celltiter-glo assay; type: functional
# Method in brief: (§2)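 Cells grown in RPMI 1640 with 10% heat-inactivated FBS at 37°C, 5% CO₂. Seeded at 2 to 3 × 10³ per well; drugs added 24 h later. […] Viability read as cellular ATP by CellTiter-Glo. CI calculated by Chou–Talalay from median-effect plots at ED50, ED75 and ED90.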
# [9] = Toxicity in human PC-3 cells xenografted CD1 nude mouse assessed as body weight loss at 120 mg/kg, po administered 3 times per week for 2 weeks measured on day 15; type: organism-based; conditions: in vivo, 360 h, time 15 day
# Method in brief: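 Male CD1-nude mice with s.c. PC-3 tumours (50% Matrigel/50% PBS, left flank), randomized at mean 0.2 cm³, n=5/group, treated from 25 d post-implant. Body weight monitored versus vehicle-only controls.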
# [10] = tested on: MDA-MB-453; test: Synergistic antiproliferative activity against human MDA-MB-453 cells assessed as combination index at ED75 measured after 72 hrs in presence of docetaxel by celltiter-glo assay; type: functional; method in brief: as §2
# [11] = tested on: NCI-N87; test: Synergistic antiproliferative activity against human NCI-N87 cells assessed as combination index at ED50 measured after 96 hrs in presence of lapatinib by celltiter-glo assay; type: functional
# [12] = tested on: SK-OV-3; test: Synergistic antiproliferative activity against lapatinib pretreated human SK-OV-3 cells assessed as combination index at ED75 measured after 72 hrs by celltiter-glo assay; type: functional
# [13] = tested on: SK-OV-3; test: Synergistic antiproliferative activity against human SK-OV-3 cells assessed as combination index at ED90 treated 24 hrs prior to lapatinib and measured after 72 hrs by celltiter-glo assay; type: functional; conditions: time 96 hrs
# [14] = tested on: UMC-11; test: Synergistic antiproliferative activity against human UMC-11 cells assessed as combination index at ED25 to ED90 measured after 72 hrs in presence of gemcitabine by celltiter-glo assay; type: functional
# [15] = tested on: NCI-H1703; test: Induction of apoptosis in human NCI-H1703 cells assessed as fold induction of capsase-3/7 activity measured after 24 to 48 hrs in presence of carboplatin by caspase-glo 3/7 assay; type: functional; conditions: time 24-48 hrs
# [16] = tested on: SK-BR-3; test: Synergistic antiproliferative activity against lapatinib pretreated human SK-BR-3 cells assessed as combination index at ED50 measured after 72 hrs by celltiter-glo assay; type: functional
# [17] = tested on: NCI-H460; test: Synergistic antiproliferative activity against human NCI-H460 cells assessed as combination index at ED90 measured after 72 hrs in presence of gemcitabine by celltiter-glo assay; type: functional
# [18] = tested on: NCI-N87; test: Synergistic antiproliferative activity against lapatinib pretreated human NCI-N87 cells assessed as combination index at ED75 measured after 72 hrs by celltiter-glo assay; type: functional
# [19] = target: RAC-alpha serine/threonine-protein kinase (Homo sapiens) (UniProt P31749); test: Inhibition of AKT in human A-431 cells assessed as reduction in AKT phosphorylation at S473 residue at 5 umol/L measured after 5 hrs in presence of erlotinib by Western blot analysis; type: cell-based; conditions: dose 5.0 µmol/L
# Method in brief: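 Cells were lysed in Tris-HCl pH 7.5, 150 mM NaCl, 1% Triton X-100 with protease and phosphatase inhibitors. Lysates were run on SDS-PAGE, transferred to nitrocellulose and probed with phospho-specific antibodies.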
# [20] = tested on: A2780; test: Induction of apoptosis in human A2780 cells assessed as increase in caspase-3/7 activity measured after 48 hrs in presence of carboplatin by caspase-glo 3/7 assay; type: functional, cell-based; conditions: dose 0.0625-1 µM
# [21] = tested on: A2780; test: Synergistic antiproliferative activity against human A2780 cells assessed as combination index at ED75 measured after 72 hrs in presence of carboplatin by celltiter-glo assay; type: functional; method in brief: as §1
# [22] = tested on: BT-20; test: Synergistic antiproliferative activity against human BT-20 cells assessed as combination index at ED50 measured after 72 hrs in presence of docetaxel by celltiter-glo assay; type: functional; method in brief: as §2
# [23] = tested on: A2780; test: Synergistic antiproliferative activity against human A2780 cells assessed as combination index at ED90 measured after 72 hrs in presence of camptothecin by celltiter-glo assay; type: functional; method in brief: as §1
# [24] = tested on: NCI-H441; test: Synergistic antiproliferative activity against human NCI-H441 cells assessed as combination index at ED25 to ED90 measured after 72 hrs in presence of carboplatin by celltiter-glo assay; type: functional
structure (smiles),measurement,setting,value
Cl.NC1(c2ccc(-c3nc4ccn5c(=O)[nH]nc5c4cc3-c3ccccc3)cc2)CCC1,CI50,[1],0.49
same,inhibition,[2],Dose-Dependent Effect
same,CI90,[3],0.18
same,CI,[4],0.37
same,CI90,[5],0.52
same,inhibition in vivo at 120 mg/kg,[6],53.1%
same,Activity,[7],Active
same,CI90,[8],0.5
same,Activity,[9],Non-Toxic
same,CI75,[10],0.6
same,CI50,[11],0.18
same,CI75,[12],0.18
same,CI90,[13],0.18
same,CI,[14],0.53
same,fold change (FC),[15],1.3
same,CI50,[16],0.18
same,CI90,[17],0.56
same,CI75,[18],0.18
same,inhibition,[19],Active
same,Activity,[20],Dose-Dependent Effect
same,CI75,[21],0.43
same,CI50,[22],1
same,CI90,[23],0.29
same,CI,[24],0.46
